Results from ChEMBL document CHEMBL4513216, “Probing the Open Global Health Chemical Diversity Library for Multistage-Active Starting Points for Next-Generation Antimalarials” (ACS Infect Dis, 2020).

Test: Toxicity liver stage against HepG2, at 10uM
Format: cell-based
Design: test concentration 10 uM, cell line HepG2-A16-CD81EGFP
Settings: human, HepG2-A16-CD81EGFP cells; read-out: INHIBITION
Procedure, shortened: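 Uninfected HepG2-A16-CD81EGFP cells, 3 × 10^3 per well, 1536-well, plated on prespotted compound at 10 μM final, parasite-free screening media added to match infected plates; puromycin 10 μM positive, DMSO 0.5% negative; run in parallel with 48 h PbLuc assay at 37 °C, 5% CO2; viability by CellTiter-Glo luminescence, normalized to controls.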

Q: With `CN(C)C(=O)N1CCN(C(=O)c2ccc(Cl)cc2)CC2(CNC(=O)C2)C1` (stereo not drawn) as the compound, how does the cytotoxicity at 10 µM read?
A: 10.5%

Q: Which cytotoxicity at 10 µM does the source give for `O=C(NCCn1ccnc1)N1CCN(Cc2ccsc2)CC1` here?
A: -15.3%

Q: With `CCCC1CCCN(C(=O)CCn2cccn2)CC1` (stereo not drawn) as the compound, how does the cytotoxicity at 10 µM read?
A: -9.48%

Q: For `CN(C)C(=O)CCC(=O)N1CCC2(CC1)COC2`, which cytotoxicity at 10 µM is on record?
A: 2.05%

Q: Which cytotoxicity at 10 µM does the source give for `Cc1c(C(=O)N2CCC2(C)C)nnn1-c1cccc2cccnc12` here?
A: 4.13%

Q: For `Cc1cc(F)cc(S(=O)(=O)NCCCN2CCC(O)CC2)c1`, which cytotoxicity at 10 µM is on record?
A: -20.1%

Q: Which cytotoxicity at 10 µM does the source give for `CCOc1ccc(CN(C)C(C)C(=O)Nc2cc(C)no2)cc1` (stereo not drawn) here?
A: 10.6%

Q: Which cytotoxicity at 10 µM does the source give for `Cc1ncccc1C(=O)NC1(c2cccc(F)c2)CCOCC1` here?
A: 10.3%

Q: Which cytotoxicity at 10 µM does the source give for `CC(c1nncn1C)n1cc(-c2cc(CN3CCCC3)cs2)nn1` (stereo not drawn) here?
A: 2.04%

Q: Which cytotoxicity at 10 µM does the source give for `COCc1cccc(C(=O)N2CCCCC2c2nccs2)c1` (stereo not drawn) here?
A: -2.06%

Q: Which cytotoxicity at 10 µM does the source give for `O=C(NCCc1c[nH]cn1)c1n[nH]c2c1CCC2` here?
A: 1.67%

Q: For `COCCN1CCO[C@H]2CN(Cc3cccc(C)n3)C[C@H]21`, which cytotoxicity at 10 µM is on record?
A: -116%

Q: With `CC(C)(C)n1ncc2c1NC(=O)CSC2c1ccc2c(c1)OCO2` (stereo not drawn) as the compound, how does the cytotoxicity at 10 µM read?
A: 0.148%

Q: With `Cc1cccc(-n2cnnc2CCCN2CCOCC2)c1` as the compound, how does the cytotoxicity at 10 µM read?
A: -2.42%

Q: Which cytotoxicity at 10 µM does the source give for `CCc1ccc(OCCN(C)C(=O)c2ccncc2Cl)cc1` here?
A: -2.91%

Q: With `Cc1cnn(CC2CCCCN2C(=O)Cc2c(C)noc2Cl)c1` (stereo not drawn) as the compound, how does the cytotoxicity at 10 µM read?
A: -5.43%

Q: With `CS(=O)(=O)NCCNCc1ccc(Br)s1` as the compound, how does the cytotoxicity at 10 µM read?
A: -3.04%

Q: For `Cc1nc(C)n(CC2CCCN2Cc2cc(C)on2)n1` (stereo not drawn), which cytotoxicity at 10 µM is on record?
A: 4.04%

Q: Which cytotoxicity at 10 µM does the source give for `Cc1noc(C)c1CN1CCN(Cc2nccn2C)C(C)C1` (stereo not drawn) here?
A: -5.38%

Q: For `COc1cc(NC(=O)c2ccc(F)cc2Cl)c(C(=O)N(C)C)cc1OC`, which cytotoxicity at 10 µM is on record?
A: -11.1%

Q: With `CCCn1nc2c(cc1=O)CN(Cc1nc(-c3ccoc3)no1)CC2` as the compound, how does the cytotoxicity at 10 µM read?
A: 8.64%

Q: For `CCc1cc(CNC(=O)c2cc(NC(=O)C(C)C)ccc2Cl)[nH]n1`, which cytotoxicity at 10 µM is on record?
A: 9.36%

Q: With `Cc1nc(COC[C@@H]2CCC[C@@]23CN(C)CCO3)cs1` as the compound, how does the cytotoxicity at 10 µM read?
A: -88.9%

Q: For `COc1ccc(S(=O)(=O)NCC(O)c2sccc2C)cc1Cl` (stereo not drawn), which cytotoxicity at 10 µM is on record?
A: 1.17%

Q: Which cytotoxicity at 10 µM does the source give for `CN(C)c1ccc(C(CNS(=O)(=O)c2cccs2)N2CCCC2)cc1` (stereo not drawn) here?
A: 2.31%

Q: Which cytotoxicity at 10 µM does the source give for `COC[C@H]1CN(CC2CC2)C(=O)[C@@H]2CCN(Cc3ccoc3)CC[C@H]12` here?
A: -2.05%

Q: For `Cc1cncc(C(=O)N2CCCC3(CCCN3S(C)(=O)=O)C2)c1` (stereo not drawn), which cytotoxicity at 10 µM is on record?
A: -152%

Q: For `c1coc(-c2[nH]c3ncccc3c2CN2CCCOCC2)c1`, which cytotoxicity at 10 µM is on record?
A: -5.44%

Q: With `COc1ccc(CCC2CCCN(C(=O)c3cnc(N)nc3C)C2)cc1` (stereo not drawn) as the compound, how does the cytotoxicity at 10 µM read?
A: 1.14%

Q: For `Cc1n[nH]c(C)c1CCC(=O)NCC1CCCN(C2CCCC2)C1` (stereo not drawn), which cytotoxicity at 10 µM is on record?
A: -6.32%

Q: Which cytotoxicity at 10 µM does the source give for `Cc1cnc(C(=O)N2CCc3ncnc(-c4cnn(C)c4)c3CC2)cn1` here?
A: 0.588%

Q: With `CCn1nc(C)c(NC(=O)CN2CCC(c3ccccc3Cl)C2)c1C` (stereo not drawn) as the compound, how does the cytotoxicity at 10 µM read?
A: -7.58%

Q: Which cytotoxicity at 10 µM does the source give for `CN(Cc1ccc(Cl)s1)C(=O)NCCN1CCCCCC1=O` here?
A: -0.509%

Q: For `O=C(CN1CCCc2cc(F)cc(F)c21)Nc1ccc(Br)cn1`, which cytotoxicity at 10 µM is on record?
A: 11%

Q: Which cytotoxicity at 10 µM does the source give for `CCN1CC(C(=O)NCCc2csc(-c3ccncc3)n2)CC1=O` (stereo not drawn) here?
A: -5.64%

Q: For `COc1ccc(C(C)NCCc2ccc(NC(C)=O)cc2)cc1F` (stereo not drawn), which cytotoxicity at 10 µM is on record?
A: 6.75%

Q: Which cytotoxicity at 10 µM does the source give for `Cn1cc(NC(=O)C2CC(=O)N(c3n[nH]c4cccc(F)c34)C2)cn1` (stereo not drawn) here?
A: 4.59%

Q: For `Fc1cccnc1N1CCOCC2(CCCN(c3nncs3)C2)C1` (stereo not drawn), which cytotoxicity at 10 µM is on record?
A: 3.44%

Q: Which cytotoxicity at 10 µM does the source give for `CCN(CC)C(=O)Nc1cc2c(cc1SC)OCCO2` here?
A: -7.87%

Q: With `CCc1nnc(CN2CCN(C(C)=O)CC2)o1` as the compound, how does the cytotoxicity at 10 µM read?
A: 4.39%

Q: Which cytotoxicity at 10 µM does the source give for `CCc1noc(CN(CCC2CCCCC2)CC(N)=O)n1` here?
A: 5.76%

Q: Which cytotoxicity at 10 µM does the source give for `COc1ccc(-c2cnc(NC(C)=O)[nH]2)cc1` here?
A: -0.825%

Q: With `O=C(CCc1ccco1)Nc1cccc(S(=O)(=O)C(F)F)c1` as the compound, how does the cytotoxicity at 10 µM read?
A: -42.5%

Q: Which cytotoxicity at 10 µM does the source give for `Cc1ccc(CNCc2cccc3cn[nH]c23)c(OC2CCOC2)c1` (stereo not drawn) here?
A: 9.6%

Q: Which cytotoxicity at 10 µM does the source give for `CCN1CCN(c2ccc(CNC(=O)c3c(C)noc3C)cn2)CC1` here?
A: 0.265%

Q: For `Cc1cc(C(=O)NCc2ccnc(N3CCN(C)CC3)c2)no1`, which cytotoxicity at 10 µM is on record?
A: -6.63%

Q: Which cytotoxicity at 10 µM does the source give for `CCn1cnnc1CCNC(=O)c1ccc(Br)cc1F` here?
A: -29.7%

Q: Which cytotoxicity at 10 µM does the source give for `Cc1nccn1CCN(C)c1nc(-c2ccc(Cl)cc2)nc2c1CNC2` here?
A: -29.5%

Q: With `OC(c1cccs1)C1CCN(c2ncccn2)CC1` (stereo not drawn) as the compound, how does the cytotoxicity at 10 µM read?
A: -52.5%

Q: Which cytotoxicity at 10 µM does the source give for `CC(=O)c1c(C)nn(CC(=O)N2Cc3cnc(CC(C)C)nc3C2)c1C` here?
A: 3.75%

Q: For `Cc1ccc(C(NCC(=O)N2CCNC(=O)C2)c2ccccc2)cc1` (stereo not drawn), which cytotoxicity at 10 µM is on record?
A: 2.1%

Q: Which cytotoxicity at 10 µM does the source give for `NC(=O)c1cccc(CCNCc2cnc(C3CCC3)s2)c1` here?
A: 21.9%

Q: With `Cc1cnn(CC2CCCN2Cc2nc3ccccc3n2C)c1` (stereo not drawn) as the compound, how does the cytotoxicity at 10 µM read?
A: -14.5%

Q: Which cytotoxicity at 10 µM does the source give for `CS(=O)(=O)N1CCC(n2nnn(-c3ccccc3)c2=O)CC1` here?
A: 2.58%

Q: With `Cc1noc(C)c1CNC(=O)N1CCN(CC2CC2)CC1` as the compound, how does the cytotoxicity at 10 µM read?
A: -6.48%

Q: Which cytotoxicity at 10 µM does the source give for `Cc1cc(C2CCCN2C(=O)CN2C(=O)OC(C)(C)C2=O)on1` (stereo not drawn) here?
A: -14.1%

Q: Which cytotoxicity at 10 µM does the source give for `c1cnnc(N2CCCC2CNCc2csc(-c3ccco3)n2)c1` (stereo not drawn) here?
A: -8.42%

Q: With `CN(Cc1cccc(F)c1)C(=O)CN1CCOC(Cn2cncn2)C1` (stereo not drawn) as the compound, how does the cytotoxicity at 10 µM read?
A: -2.09%

Q: For `Cc1ccc(CC(=O)N2CCOCC2c2ncon2)cc1` (stereo not drawn), which cytotoxicity at 10 µM is on record?
A: -2.03%

Q: For `Cc1c(Cl)cc(C(=O)N(CCO)Cc2nccn2C)cc1Cl`, which cytotoxicity at 10 µM is on record?
A: 2.66%

Q: Which cytotoxicity at 10 µM does the source give for `O=C(Cc1ccco1)N1C[C@@H]2COC[C@]2(COCC2CCOCC2)C1` here?
A: -102%

Q: Which cytotoxicity at 10 µM does the source give for `CCC(CC)n1nc(C)cc1NC(=O)C1CCOC1` (stereo not drawn) here?
A: -5.15%

Q: Which cytotoxicity at 10 µM does the source give for `O=C(O)c1cnc(N2CCC(O)CC2)nc1COc1ccc(F)cc1` here?
A: -7.52%

Q: With `COc1c(C)cnc(CN(C)C(=O)c2ccccc2O)c1C` as the compound, how does the cytotoxicity at 10 µM read?
A: -14.3%

Q: Which cytotoxicity at 10 µM does the source give for `O=C(c1cc(F)cc(F)c1)N1CCC(O)(C(F)(F)F)CC1` here?
A: 7.08%

Q: With `CN(C)C(=O)CCNC(=O)Nc1cccc(Cl)c1-n1cccn1` as the compound, how does the cytotoxicity at 10 µM read?
A: 0.399%

Q: Which cytotoxicity at 10 µM does the source give for `Cn1ccnc1CN1CCC2(CC1)CC(NC(=O)c1ccccn1)CO2` (stereo not drawn) here?
A: -2.05%

Q: Which cytotoxicity at 10 µM does the source give for `Cc1ccsc1C(=O)N1CCC2(CC1)C(=O)N(C)CCN2CC1CC1` here?
A: -110%

Q: For `CCc1cccc(C)c1NC(=O)c1ccccc1N(C)S(C)(=O)=O`, which cytotoxicity at 10 µM is on record?
A: 17.8%

Q: For `CN(CCn1cnnc1)S(=O)(=O)c1ccc(C(F)(F)F)nc1`, which cytotoxicity at 10 µM is on record?
A: 6.71%

Q: With `COCCN1C[C@@H]2CN(c3cnccn3)C[C@@H]2C1=O` as the compound, how does the cytotoxicity at 10 µM read?
A: -104%

Q: Which cytotoxicity at 10 µM does the source give for `Cn1ccnc1CN1CCC2(CC(=O)N(c3cncnc3)C2)C1` (stereo not drawn) here?
A: -0.799%

Q: For `CCn1cc(S(=O)(=O)NC2(CN3CCOCC3)CCCCC2)c(C)n1`, which cytotoxicity at 10 µM is on record?
A: 1.88%

Q: With `Cc1cnc(CNCc2cn(CCN3CCSCC3)nc2C)cn1` as the compound, how does the cytotoxicity at 10 µM read?
A: -0.629%

Q: With `CC(C)OCCCNC(=O)NC(C)c1ccc(-n2cncn2)cc1` (stereo not drawn) as the compound, how does the cytotoxicity at 10 µM read?
A: -5.32%

Q: Which cytotoxicity at 10 µM does the source give for `CCN(CC)CC[C@H]1CN(C(=O)C(C)(C)C)CC[C@H]1CC(=O)O` here?
A: 0.0915%

Q: Which cytotoxicity at 10 µM does the source give for `COc1cccc(C2CC(=O)Nc3c2c(=O)n(C)c2ncnn32)c1` (stereo not drawn) here?
A: -0.549%

Q: With `Cc1c[nH]c(C2CCCN(Cc3ccccc3C(=O)O)C2)n1` (stereo not drawn) as the compound, how does the cytotoxicity at 10 µM read?
A: -3.3%

Q: With `COCCNC(=O)c1ccc(NCc2c(C)noc2C)cc1Cl` as the compound, how does the cytotoxicity at 10 µM read?
A: 0.678%

Q: Which cytotoxicity at 10 µM does the source give for `COCCn1c2c(ccc1=O)CC(NCc1cnn(C)c1)CC2` (stereo not drawn) here?
A: -103%

Q: For `CN(C)CCN1CCC2(CCN(C(=O)c3cccnc3)CC2)C1=O`, which cytotoxicity at 10 µM is on record?
A: 2.61%

Q: Which cytotoxicity at 10 µM does the source give for `Cc1nc(-c2ccccc2)sc1CSCCS(C)(=O)=O` here?
A: 3.85%

Q: With `O=C(NCCCn1nc2ccccn2c1=O)NC(C1CC1)C1CC1` as the compound, how does the cytotoxicity at 10 µM read?
A: 2.74%
